An excerpt weighted towards active compounds, which were near 3.8% of everything screened.
MC4R ag barr: human MC4R agonism via beta-arrestin; P32245; U2OS MC4R beta-arrestin complementation, luminescence; percent of melanotan II response, DMSO zero; activation, % at 8.9 µM; 360,000 compounds, 0.98% hits; AID 540308;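 active = activation above a per-plate cutoff, the mean activation of sample wells on that plate plus 3 SD, cut at about 8% in these data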
Beta apoptosis: blocks beta cell apoptosis. 300,000 compounds, 0.8% hits. protection from apoptosis, % (test concentration not listed). INS-1E cytokine-induced death, ATP luminescence, 48 h; percent of positive-control rescue, neutral wells zero. AID 435005;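 active = Every replicate reaches about 75%, or at least half do and their mean reaches it too, limit read from the data; inconclusive = At least half of replicates reach the limit but their mean does not; inactive = Under half of replicates reach the limit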;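 note: higher means more ATP so stronger rescue from cytokine killing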
TMEM16A inh: mouse TMEM16A channel inhibition, primary screen | Q8BHY3 | HEK293 TMEM16A/YFP iodide influx fluorescence, ionomycin | normalized B-score (activity score, 25-100; higher = stronger inhibition) at 10 µM | 310,000 compounds, 1.2% hits;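 active = ratio plate-corrected score three or more library SD toward inhibition, starting fluorescence score within five deviations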;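 note: score derived from kinetic fluorescence span divided by baseline fluorescence per well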
CSC inhib: blocks cancer stem cells; 300,000 compounds, 1.1% hits; cancer stem cell-like cells viability, luminescence; inhibition, % at 7.5 µM; AID 2717; in the data active = inhibition above about 75%; inconclusive = no clear call, values can overlap the other calls; tested in HMLE shEcad cells
MC4R antagonist: antagonists of human melanocortin 4 receptor (MC4R); inhibition, % at 6.5 µM; P32245; AID 540295; MC4R-expressing cells, MTII-stimulated cAMP, LANCE TR-FRET; 360,000 compounds, 0.48% hits;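 active = inhibition above its plate's cutoff, the mean of tested wells on that plate plus 3 SD, cut at about 29% in these data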
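system = U2OS cells with stable human MC4R expression | also added = Melanotan II challenge after compound preincubation | dosing = one concentration, 6.5 µM nominal | incubation = compound 30 min, challenge 1 h, detection 1 h | measured by = TR-FRET with Eu-cAMP and labeled anti-cAMP, 671 nm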
TMEM16A act: activates or potentiates the mouse TMEM16A chloride channel | 340,000 compounds, 0.3% hits | B-score at 10 µM | HEK293 TMEM16A/YFP-H148Q/I152L, iodide quench fluorescence; stronger effect = lower value | Q8BHY3;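 active = fluorescence-ratio B-score plate-corrected deviation score at least 3 library SD below zero, with starting fluorescence score within 5 deviations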;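 note: channel opened by trigger with iodide after compound preincubation; score built on the fluorescence ratio of max minus min over baseline; more negative score means more quench and so TMEM16A activation or potentiation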
MC4R barr conf: human MC4R beta-arrestin agonism confirmation | shares compounds with MC4R ag barr | U2OS MC4R beta-arrestin recruitment, luminescence; scaled DMSO 0%, Melanotan II 100% | activation, % at 8.9 µM | 2,400 compounds, 31% hits;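 active = mean activation across replicates above the hit cutoff set in the earlier primary screen, cut at about 8% in these data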
MOR-DOR barr ag: counter-screen for MC4R agonists: agonists of mu-delta opioid heterodimer. AID 602194. shares compounds with MC4R ag barr. activation, % at 9.2 µM. U2OS PathHunter beta-arrestin, beta-gal luminescence; percent of deltorphin B response, DMSO zero. 2,400 compounds, 5.8% hits;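 active = mean activation across replicates exceeds the hit threshold derived in the earlier primary screen, cut at about 18% in these data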
Target sequence (P35372 whole entry, looked up): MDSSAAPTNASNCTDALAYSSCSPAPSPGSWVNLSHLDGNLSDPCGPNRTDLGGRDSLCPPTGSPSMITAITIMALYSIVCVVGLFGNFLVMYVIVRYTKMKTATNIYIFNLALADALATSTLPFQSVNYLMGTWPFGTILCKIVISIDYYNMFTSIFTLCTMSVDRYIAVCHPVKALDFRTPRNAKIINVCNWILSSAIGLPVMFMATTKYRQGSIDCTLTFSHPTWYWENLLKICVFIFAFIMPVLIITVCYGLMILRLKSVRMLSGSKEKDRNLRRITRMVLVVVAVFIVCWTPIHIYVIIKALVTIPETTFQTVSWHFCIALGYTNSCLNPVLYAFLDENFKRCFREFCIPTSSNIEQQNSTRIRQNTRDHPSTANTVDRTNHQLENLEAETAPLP
Target sequence (P41143 whole entry, looked up): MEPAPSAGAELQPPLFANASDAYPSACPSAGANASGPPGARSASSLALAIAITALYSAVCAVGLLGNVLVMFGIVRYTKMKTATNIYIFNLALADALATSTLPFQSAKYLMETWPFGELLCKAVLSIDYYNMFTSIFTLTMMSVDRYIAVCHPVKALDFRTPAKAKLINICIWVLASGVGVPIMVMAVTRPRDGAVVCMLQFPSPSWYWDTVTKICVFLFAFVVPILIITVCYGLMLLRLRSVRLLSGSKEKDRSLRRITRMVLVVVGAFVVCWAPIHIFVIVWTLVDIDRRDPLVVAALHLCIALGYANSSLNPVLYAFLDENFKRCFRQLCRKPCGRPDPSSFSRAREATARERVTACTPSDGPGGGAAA
Of the large screens only hits and unclear results are named; the others gave an inactive call (follow-up assays come after a bar, where shown).

O=C(COc1ccccc1)Nc1ccc(S(=O)(=O)N2CCOCC2)cc1	none
CN1CCC(N(C)C(=O)c2cc(=O)c3ccccc3o2)CC1	none
Cc1sc2nc(SCC(=O)NCc3ccco3)n(CCc3ccccc3)c(=O)c2c1C	MC4R ag barr 48 | MC4R barr conf inactive | MOR-DOR barr ag 38
Cc1nonc1C(=O)N/N=C/c1ccc(O)c(O)c1	none
COc1cc(NC(=O)c2ccc(C)cc2C)ccc1NC(=O)c1cc2ccccc2o1	MC4R ag barr 12 | MC4R barr conf 16 | MOR-DOR barr ag inactive
O=C(Nc1ccc(F)cc1)c1cc(-c2ccncc2)nc2c(Cl)cccc12	MC4R ag barr 12 | MC4R barr conf inactive | MOR-DOR barr ag inactive
CNc1c2cccc(C)c2nc2c(C(=O)NCCN(C)C)cccc12	none (no result: Beta apoptosis, TMEM16A inh, CSC inhib)
CCOc1ccc(/C=N/NC(=O)c2cc3c(OC)cccc3[nH]2)cc1	MC4R ag barr 11 | MC4R barr conf inactive | MOR-DOR barr ag 18
Cc1ccc(C)c(NS(=O)(=O)c2ccc(-n3cccn3)cc2)c1	none (no result: Beta apoptosis, TMEM16A inh, CSC inhib, TMEM16A act)
COc1ccccc1-c1cn[nH]c1-c1ccc(OCc2ccc([N+](=O)[O-])cc2)cc1O	MC4R ag barr 15 | MC4R barr conf inactive | MOR-DOR barr ag inactive
CSc1ccc(CN2C(=O)C(C)ON=C2c2ccccc2F)cc1 (centres undefined)	none (no result: Beta apoptosis, TMEM16A inh, CSC inhib, TMEM16A act)
CCN(CC)c1ccc(NC(=O)CCCOc2cccc(C)c2)cc1	none (no result: Beta apoptosis, TMEM16A inh, CSC inhib)
Cc1cccc(OC(=O)c2ccc3c(=O)n4c(nc3c2)CCC4)c1	none (no result: Beta apoptosis, TMEM16A inh, CSC inhib, TMEM16A act)
CCOC(=O)C1=C(c2ccccc2)NC(N)=NC1c1ccc(OCc2ccc(C(=O)OC)cc2)cc1 (centres undefined)	MC4R ag barr 14.3 | MC4R barr conf inactive | MOR-DOR barr ag inactive
COc1ccc(-c2sc3cc4c(cc3c2C#CC2(N)CCCCC2)OCO4)cc1	MC4R ag barr 16, CSC inhib 130 (no result: TMEM16A inh) | MC4R barr conf inactive | MOR-DOR barr ag inactive
CCOC(=O)c1c(NC(=O)Cn2nc(C(F)(F)F)cc2C)sc(C)c1C	MC4R ag barr 15 | MC4R barr conf inactive | MOR-DOR barr ag inactive
CCOc1ccc2ccc(OCC)c(/C=N/n3cnnc3)c2c1	none
COc1cc(OC)cc(C(=O)N2CCN(C3CCC(C)CC3)CC2)c1 (centres undefined)	none (no result: Beta apoptosis, TMEM16A inh, CSC inhib)
O=C(Nc1ccc(OCc2ccccc2)cc1)c1cccc([N+](=O)[O-])c1	MC4R ag barr 10.1 | MC4R barr conf inactive | MOR-DOR barr ag inactive
COc1cccc(-c2cnc3c(NC=O)cc(-c4cc(OC)c(OC)c(OC)c4)cn23)c1	MC4R ag barr 29 (no result: Beta apoptosis, TMEM16A inh, CSC inhib, TMEM16A act) | MC4R barr conf 26 | MOR-DOR barr ag inactive
CC1=C(SCCC#N)S/C(=C2\SC(C)=C(SCCC#N)S2)S1	MC4R ag barr 19 | MC4R barr conf inactive | MOR-DOR barr ag inactive
Cc1cc(-c2ccc(C(C)C)c(S(=O)(=O)Nc3cc(C)on3)c2)on1	none
CCC1CC(C(=O)Nc2ccccc2)C(=O)O1 (centres undefined)	none (no result: Beta apoptosis)
CC(C)NC(=O)N(C)C[C@H]1Oc2c(NC(=O)Nc3ccc(C(F)(F)F)cc3)cccc2C(=O)N([C@H](C)CO)C[C@@H]1C	none (no result: TMEM16A inh)
CN(C(=O)c1cccc(NC(=O)Cc2ccc(NC(=O)C3CCN(C(=O)C4CCC4)CC3)cc2)c1)C1CCC1	none (no result: Beta apoptosis, TMEM16A inh, CSC inhib, TMEM16A act)
C=CCn1c(SCC(=O)c2ccc(OC)cc2)nnc1-c1cc2cccc(OC)c2o1	MC4R ag barr 53 | MC4R barr conf 12 | MOR-DOR barr ag inactive
Cc1cc(C)cc(NC(=O)CCc2nc3sc4c(c3c(=O)[nH]2)CCCC4)c1	MC4R ag barr 13, CSC inhib 89 (no result: Beta apoptosis) | MC4R barr conf inactive | MOR-DOR barr ag inactive
Cc1ccc(CSc2nnc(SCC(=O)N/N=C/c3c[nH]c4ccccc34)s2)cc1	MC4R ag barr 12 (no result: Beta apoptosis, TMEM16A inh, CSC inhib) | MC4R barr conf 13 | MOR-DOR barr ag 18
CCCCC(CC)CO (centres undefined)	none (no result: Beta apoptosis, TMEM16A inh, CSC inhib)
Cc1cccc(NC(=O)c2cc(S(=O)(=O)N3CCc4ccccc43)cn2C)c1C	MC4R ag barr 11 | MC4R barr conf inactive | MOR-DOR barr ag inactive
CCn1c(CC(=O)Nc2ccc(C)c(Cl)c2)nnc1SCCOc1ccc(OC)cc1	MC4R ag barr 11 (no result: CSC inhib) | MC4R barr conf inactive | MOR-DOR barr ag inactive
COc1ccc(C(C)=O)cc1COC(=O)c1cc2ccccc2cc1O	MC4R ag barr 11 | MC4R barr conf inactive | MOR-DOR barr ag inactive
CCc1noc(C)c1C(=O)N1CCSC1=Nc1cccc(Cl)c1C	none
CCOc1ccccc1NC(=O)CN1CCC(C(=O)c2ccc(OC)cc2)CC1	none
CC(CNS(=O)(=O)c1ccc2c(c1)NC(=O)CCS2)c1ccccc1 (centres undefined)	none
CCn1c(O)c(/C=N/N=C/c2ccc(OC)cc2)c2cc(C3=NNC(=O)CC3)ccc21	MC4R ag barr 18 | MC4R barr conf inactive | MOR-DOR barr ag inactive
O=C(Nc1cccc([N+](=O)[O-])c1)c1ccc([N+](=O)[O-])o1	none (no result: Beta apoptosis, TMEM16A inh, CSC inhib, TMEM16A act)
COc1cc2ccccc2cc1C(=O)OCc1nc2ccsc2c(=O)[nH]1	MC4R ag barr 15 (no result: TMEM16A inh) | MC4R barr conf inactive | MOR-DOR barr ag inactive
CCc1cc(C(=O)N2CCN(S(=O)(=O)c3cc(C)ccc3C)CC2)sc1C	none (no result: TMEM16A inh)
Cc1ccc2nc(NC(=O)c3cc(-c4ccco4)nc4ccccc34)sc2c1	MC4R ag barr 23 | MC4R barr conf 13 | MOR-DOR barr ag inactive
O=[N+]([O-])c1ccccc1OCCCn1cnc2ccccc21	none (no result: Beta apoptosis, TMEM16A inh, CSC inhib)
COc1cc(NC(=O)c2cccc(F)c2)ccc1NC(=O)c1cc2ccccc2o1	MC4R ag barr 12 | MC4R barr conf inactive | MOR-DOR barr ag inactive
COc1ccccc1C(=O)NC(=S)Nc1ccc(NC(=O)c2cccs2)cc1	MC4R ag barr 27 | MC4R barr conf inactive | MOR-DOR barr ag inactive
c1csc(-c2cc(N3CCCCC3)c3ccccc3n2)c1	none
Cc1ccc2nc(Nc3ccc4[nH]c(=O)[nH]c4c3)c(-n3nc(C)cc3C)nc2c1	MC4R ag barr 34 | MC4R barr conf 29 | MOR-DOR barr ag inactive
Oc1ccc(Cl)cc1/C=C/c1ccc2cccc(O)c2n1	none (no result: Beta apoptosis, TMEM16A inh, CSC inhib)
COc1ccc(NC(=O)c2cc3n(n2)C(C(F)(F)F)CC(c2ccc(OC)cc2)N3)cc1 (centres undefined)	none
